Assay results from different studies.
Each line is one published result; the experiments were not run side by side.
PDE10A: cAMP and cAMP-inhibited cGMP 3',5'-cyclic phosphodiesterase 10A (PDE10A, Homo sapiens, UniProt Q9Y233)
DRD3: D(3) dopamine receptor (DRD3, Homo sapiens, UniProt P35462)
SLC6A3: Sodium-dependent dopamine transporter (SLC6A3, Homo sapiens, UniProt Q01959)

COc1ccc(-c2cccc(Cc3ncnc4cc(OC)c(OC)cc34)c2)cc1OC
inhibition (PDE10A; enzyme activity; inhibitor; FP; 0.1 µM): 85%

CCN1/C(=C/C(C)=O)Sc2ccc(F)cc21
inhibition (DRD3; ligand displacement; radioligand; 10 µM): 0%

N#CC[C@@]12C[C@@H]1[C@@H](n1cnc3c(NCCCCCc4ccccc4)nc(C#Cc4ccc(Cl)s4)nc31)[C@H](O)[C@@H]2O
inhibition (SLC6A3; ligand displacement; radioligand; 10 µM): 7%

NC/C(=C\F)COc1cccc(Cn2c(=S)[nH]c(=O)c3[nH]cnc32)c1
inhibition (DRD3; ligand displacement; radioligand; 10 µM): < 50%

CNC(=O)[C@@]12C[C@@H]1[C@@H](n1cnc3c(NCc4cccc(Cl)c4)nc(C#Cc4ccc(Cl)s4)nc31)[C@H](O)[C@@H]2O
inhibition (SLC6A3; ligand displacement; radioligand; 10 µM): 75%

CN(C)CCOC(=O)COc1ccc(Cl)cc1
inhibition (Peroxisome proliferator-activated receptor gamma (PPARG, Homo sapiens, UniProt P37231); cell-free assay; TR-FRET; 1 µM): 3.65%

C#Cc1cc(-c2cc(Nc3nc(N[C@@H](C)c4ccc(F)cn4)ncc3Cl)n[nH]2)ccc1C=O
inhibition (Dual specificity protein kinase CLK4 (CLK4, Homo sapiens, UniProt Q9HAZ1); enzyme activity; inhibitor; 0.2 µM): 53.5%

O[C@@H]1[C@H](O)[C@@H]2C[C@@H]2[C@H]1n1cnc2c(NCCC3CC3)nc(I)nc21
inhibition (SLC6A3; ligand displacement; radioligand; 10 µM): 9%

COc1cc2ncnc(Cc3cccc(-c4ccccc4OC)c3)c2cc1OC
inhibition (PDE10A; enzyme activity; inhibitor; FP; 0.1 µM): 31%

OC[C@@]12C[C@@H]1[C@@H](n1cnc3c(NCCCCCCc4ccccc4)nc(I)nc31)[C@H](O)[C@@H]2O
inhibition (SLC6A3; ligand displacement; radioligand; 10 µM): 79%

COc1cc2ncnc(Cc3cccc(-c4ccccc4)c3C)c2cc1OC
inhibition (PDE10A; enzyme activity; inhibitor; FP; 0.1 µM): 54%

CCOC(=O)[C@@]12C[C@@H]1[C@@H](n1cnc3c(NCCCCc4ccccc4)nc(I)nc31)[C@H](O)[C@@H]2O
inhibition (SLC6A3; ligand displacement; radioligand; 10 µM): 19%

COc1cc2ncnc(Cc3cccc4ccccc34)c2cc1OC
inhibition (PDE10A; enzyme activity; inhibitor; FP; 0.1 µM): 56%

NC(=O)CC[C@H](N)C(=O)NCC(=O)NCC(=O)N[C@@H](CC(=O)O)C(=O)N[C@@H](Cc1ccccc1)C(=O)O
inhibition (Angiotensin-converting enzyme (ACE, Homo sapiens, UniProt P12821); enzyme activity; inhibitor; 1.4 mM): 49.9%

c1ccc(-c2cccc(Cc3nccc4ccccc34)c2)cc1
inhibition (PDE10A; enzyme activity; inhibitor; FP; 0.1 µM): 0%

CCOC(=O)[C@@]12C[C@@H]1[C@@H](n1cnc3c(Nc4ccccc4)nc(C#Cc4ccc(Cl)s4)nc31)[C@H](O)[C@@H]2O
inhibition (SLC6A3; ligand displacement; radioligand; 10 µM): 89%

COc1ccc2c(Cc3cccc(-c4ccccc4)c3)ncnc2c1
inhibition (PDE10A; enzyme activity; inhibitor; FP; 0.1 µM): 22%

Cc1cc(O)c(-c2ccc([C@@H](C)CN(C)C)cc2)c2c1[nH]c(=O)c1sccc12
inhibition (Ephrin type-B receptor 4 (EPHB4, Homo sapiens, UniProt P54760); cell-free assay; inhibitor; 0.1 µM): -4.58%
